# Source: PubChem BioAssay
# DENV2 CPE: DENV2-induced cell death inhibition; 350,000 compounds, 1.7% hits; DENV2-infected cells, cytopathic effect rescue, plate reader; AID 651640; CPE inhibition, % at 9.99 µM; in the data active means CPE inhibition above about 20%, passing the limit was not always enough; inconclusive means no clear call, values can overlap the other calls; tested in BHK-21 cells;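 further: 0% = median of neutral control wells and 100% = median of positive control wells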
# S100A4 inh HTS: S100A4-myosin IIA interaction inhibition. P26447. S100A4/TAMRA-MyoIIA peptide fluorescence polarization. inhibition, % at 10.7 µM. 360,000 compounds, 0.14% hits;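 active means mean inhibition of at least 70% across replicates, with every replicate also reaching that level; inconclusive means mean inhibition reaches 70% but some replicates fall short; inactive means mean inhibition below 70%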
# Target sequence (P26447 whole entry, looked up): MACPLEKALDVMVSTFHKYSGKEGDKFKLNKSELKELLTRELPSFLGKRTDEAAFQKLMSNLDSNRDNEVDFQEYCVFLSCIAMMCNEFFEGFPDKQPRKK
#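 System – human S100A4 monomer protein, biochemical binding assay · Buffer or medium – Calcium-containing HEPES buffer, pH 7.2 · Timing – 5 min between mix addition and reading · Also added – TAMRA-labelled myosin IIA heavy-chain peptide probe, 5 nM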
# AF4-AF9 inh: blocks AF4 peptide binding to human AF9 | P42568 | AlphaScreen, biotin-AF4 peptide binding to FLAG-AF9 | inhibition, % at 10 µM | 350,000 compounds, 0.47% hits | AID 651704;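 active means every replicate reaching a set inhibition limit, whatever the replicate mean, cut at about 25% in these data; inconclusive means mean inhibition reaches that limit but some replicates miss it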;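 further: 0% = plate neutral control median and 100% = total signal loss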
# Target sequence (P42568 whole entry, looked up): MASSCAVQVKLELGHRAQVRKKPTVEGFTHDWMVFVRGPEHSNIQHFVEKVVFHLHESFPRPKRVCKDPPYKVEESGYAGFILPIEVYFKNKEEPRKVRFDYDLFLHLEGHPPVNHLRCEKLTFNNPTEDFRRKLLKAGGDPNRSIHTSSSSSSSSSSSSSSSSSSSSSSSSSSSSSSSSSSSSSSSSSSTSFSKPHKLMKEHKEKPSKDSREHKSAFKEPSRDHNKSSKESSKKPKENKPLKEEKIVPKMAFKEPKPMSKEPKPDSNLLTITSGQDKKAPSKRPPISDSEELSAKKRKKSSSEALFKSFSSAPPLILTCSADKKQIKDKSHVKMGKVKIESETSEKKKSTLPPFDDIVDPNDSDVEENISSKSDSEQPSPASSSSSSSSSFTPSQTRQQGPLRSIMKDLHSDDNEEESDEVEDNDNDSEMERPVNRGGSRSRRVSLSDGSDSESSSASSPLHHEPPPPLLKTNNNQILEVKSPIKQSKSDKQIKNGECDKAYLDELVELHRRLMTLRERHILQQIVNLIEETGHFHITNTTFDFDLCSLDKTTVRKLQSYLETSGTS
# CaV13 FRET inh: Disruptors of the CACNA1D IQ motif to Ca2+-dependent inactivation inhibitor domain association, primary screening, Förster resonance energy transfer in intact living …; HEK cells, CFP/YFP FRET ICDI-IQ, plate reader, 10 min; percent FRET-ratio fall versus neutral wells; inhibition, % at 12.3 µM; 340,000 compounds, 0.098% hits;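 active means mean replicate inhibition of at least 30% and at least 1% of replicates passing that level; inconclusive means only one of the two criteria is met; inactive means neither criterion is met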;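 further: 0% = median of the neutral control wells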
# SIRT5 block: sirtuin-5 (human) deacylase inhibition | Q9NXA8 | Purified SirT5, succinyl-peptide AMC, trypsin-coupled fluorescence | inhibition, % at 15 µM | 330,000 compounds, 1.1% hits; in the data active means inhibition above about 15%; inconclusive means no clear call, values can overlap the other calls
# Active calls of the source: *; u = inconclusive; x = no result given. In the library only some 2.7% were active in any assay of this set; here they are far more common.
SMILES,DENV2 CPE,S100A4 inh HTS,AF4-AF9 inh,CaV13 FRET inh,SIRT5 block
CCNC(=S)N/N=C/c1ccc(F)cc1,-6.1,2.7,1.5,8.6,-0.9
Cc1cccc(/C(N)=N/OC(=O)COc2ccccc2Cl)c1,10.4,-2.7,0.8,2.7,16.9*
C/C=C/c1cnc2c(c1)C(=O)N([C@@H](C)CO)C[C@H](C)[C@H](CN(C)C(=O)C1CCOCC1)O2,-5.2,9.5,-4.2,x,-2.8
CCCNC(=O)Nc1ccc2c(c1)C(=O)N(C)C[C@H](OC)[C@H](C)CN(S(C)(=O)=O)[C@@H](C)CO2,-4.1,-0.7,-10.7,x,4.5
Cc1ccc(S(=O)(=O)N(C)C[C@H]2OCCCC[C@@H](C)Oc3ccc(NC(=O)CCCN(C)C)cc3C(=O)N([C@@H](C)CO)C[C@@H]2C)cc1,-7.1,3.2,7.1,x,-3.7
CNC(=O)C[C@H]1CC[C@H]2[C@@H](COC[C@H](O)CN2S(=O)(=O)c2cccc(Cl)c2)O1,5.6,2.6,-0.4,x,-1.3
C/C(=N\NC(=O)c1nnn(-c2nonc2N)c1-c1cccs1)c1cccnc1,1.2,-1.2,0.4,-13.5,-0.9
COCC(=O)N1C[C@H](C)[C@@H](OC)CN(C)C(=O)c2cc(NC(=O)C3CCC3)ccc2OC[C@@H]1C,-0.5,12.0,-1.1,x,-5.8
COc1ccc(C(=O)N2CCC2(C)C(=O)O)cc1F (configuration not stated),78.9*,-3.4,0.0,-11.0,-1.1
C[C@@H]1CN([C@H](C)CO)C(=O)c2c(c3ccccc3n2C)-c2ccccc2CO[C@@H]1CN(C)C(=O)[C@H]1CCCN1C,4.9,-2.0,-1.2,x,2.3
C[C@H](CO)N1C[C@H](C)[C@H](CN(C)S(=O)(=O)c2cccs2)OCCCC[C@H](C)Oc2ccc(NC(=O)Nc3ccc(F)cc3)cc2C1=O,-0.1,-10.2,-6.8,x,2.1
C[C@@H]1CN([C@H](C)CO)C(=O)c2cc(NC(=O)NC3CCCCC3)ccc2O[C@@H]1CN(C)C(=O)Nc1ccc(F)cc1,40.1*,3.2,-1.5,x,-3.6
CCCOc1ccc(/C=N/NC(=O)CN2CCCCC2)cc1OCC,0.1,0.0,-0.3,-4.5,-0.8
CCc1nc2ccccc2c(C(=O)OCC(=O)NCCCN2CCCC2=O)c1C,x,-1.1,x,-4.2,18.7*
CCCNC(=O)N1CC2(C1)CN(C(=O)CCC)[C@@H](CO)c1[nH]c3cc(OC)ccc3c12,21.6*,x,2.9,x,x
CC1CCN(c2ccc3c(c2)S(=O)(=O)c2cccc(C(=O)NC4CCCCC4)c2C3=O)CC1,33.6*,2.3,-0.7,-15.5,x
COc1cc(/C=N/NC(=O)COc2ccccc2[N+](=O)[O-])ccc1OC(=O)c1ccco1,26.6*,41.1,5.1,-5.2,1.3
COc1cccc(-c2cn(CC[C@@H]3CC[C@H](NC(=O)CN(C)C)[C@H](CO)O3)nn2)c1,-10.7,-5.0,-2.1,x,-0.7
C[C@@H]1CN([C@H](C)CO)C(=O)c2cccc(NC(=O)CCCCCC(=O)Nc3ccccc3N)c2O[C@H]1CN(C)S(=O)(=O)c1cccs1,12.0,74.0*,1.0,x,4.8
O=S(=O)(c1cccc(NC(=S)N2CCN(c3cccc(Cl)c3)CC2)c1)C(F)F,4.2,-0.8,-0.1,-4.8,-2.1
Cc1ccccc1NC(=S)N/N=C/c1ccc(O)cc1O,6.3,-5.5,11.3,-15.7,15.8*
CN(C)CC(=O)N1CC2(C1)[C@@H](c1ccccc1)[C@@H](CO)N2C(=O)C1CCCCC1,1.3,3.0,-3.5,x,1.4
COc1ccc(NC(=O)Nc2ccc3c(c2)C(=O)N([C@@H](C)CO)C[C@@H](C)[C@H](CN(C)C(=O)Nc2c(C)noc2C)OCCCC[C@H](C)O3)cc1,-3.0,18.4,0.0,x,-9.7
CCC(=O)Nc1ccc2c(c1)C(=O)N(C)C[C@@H](OC)[C@H](C)CN(Cc1ccccc1F)[C@@H](C)CO2,-5.3,8.6,30.3*,x,6.3
O=C1CCC(C(=O)OCC(=O)Nc2ccc(SC(F)F)cc2)=NN1,29.1*,5.0,-0.8,-16.0,-0.5
SMILES,DENV2 CPE,S100A4 inh HTS,AF4-AF9 inh,CaV13 FRET inh,SIRT5 block
O=C1CC(C(=O)N2CCN(c3ccccn3)CC2)CN1Cc1ccccc1Cl (configuration not stated),11.6,185.0*,0.2,-2.9,0.3
C/C(=N\NC(=S)Nc1cccc(C)c1)c1ccco1,-1.1,-4.3,36.4*,-10.3,11.7
C[C@@H]1CCCCO[C@H](CN(C)C(=O)Nc2ccc(C(F)(F)F)cc2)[C@H](C)CN([C@@H](C)CO)C(=O)c2cc(NC(=O)Nc3ccc4c(c3)OCO4)ccc2O1,-2.5,9.5,1.6,x,15.2*
C[C@@H]1CN([C@H](C)CO)S(=O)(=O)c2ccc(/C=C/c3ccccc3)cc2O[C@H]1CN(C)Cc1ccc(C(=O)O)cc1,0.9,4.9,12.2,x,u
COc1ccc(NC(=O)Nc2ccc3c(c2)CC(=O)N([C@H](C)CO)C[C@@H](C)[C@@H](CN(C)S(=O)(=O)c2ccc(OC)cc2)O3)cc1,39.8*,2.7,4.2,x,1.3
O[C@@H]1CN(Cc2cccs2)[C@@H](c2ccccc2)C[C@H]1n1cc(-c2ccc(F)cc2)nn1,50.7*,-1.9,0.4,-2.2,3.0
COc1ccc(C[C@H]2CN3C(=NC[C@@H]3C(C)C)N2C[C@H](C)NC(=O)c2ccc(C)c(Br)c2)cc1,-15.7,3.6,14.8,-5.5,x
C[C@H]1CN([C@@H](C)CO)C(=O)c2cc(NC(=O)Nc3ccc4c(c3)OCO4)ccc2O[C@@H]1CN(C)Cc1ccncc1,u,4.6,-23.2,x,4.2
CCCS(=O)(=O)N1CCCC(C(=O)NCCc2cccc(C)c2)C1 (configuration not stated),26.7*,5.7,-2.2,-20.0,-0.9
O=C(OCc1ccccc1Cl)c1cc([N+](=O)[O-])ccc1N1CCOCC1,u,-5.4,11.0,-5.4,-0.1
O=C(Cc1ccccc1F)Nc1cccc(S(=O)(=O)N2CCOCC2)c1,11.2,-6.6,-1.5,-6.6,17.1*
O=C(Nc1ccccc1F)N1C[C@H]2[C@@H](c3ccccc31)[C@@H](CO)N2C(=O)C1CCCCC1,60.9*,8.8,1.0,x,1.3
